pIC50, pKi: −log10 of the molar value. *1 amine or outer side, *2 acyl side, *3 side chain or, on linkers, in order; H or OH if unused. Where a SMILES comes first, the peptide text is derived from it. [ ]: non-standard residue; d: D form. The star is where a group is joined. ξ: configuration not given here. NH(2-Cl-4-NO2-phenyl) = O=[N+]([O-])c1ccc(N*)c(Cl)c1; Phe(4-F) = N[C@@H](Cc1ccc(F)cc1)C(=O)O; Thr(3ξ) = CC(O)[C@H](N)C(=O)O; Morpholide = C1CN(*)CCO1; Cbz = O=C(OCc1ccccc1)*; CO = O=C([*:1])[*:2]; Piv = CC(C)(C)C(=O)*; Propionyl = CCC(=O)*; Bz = O=C(c1ccccc1)*; X1 = CC1CCN(*)O1

38 compounds from ChEMBL document CHEMBL1145153, “Discovery of potent anilide inhibitors against the severe acute respiratory syndrome 3CL protease” (J Med Chem, 2005) can be followed below.

A short description of the first assay: Concentration required to inhibit SARS-CoV 3CL protease catalyzed cleavage of fluorogenic peptide Dabcyl-KTSAVLQSGFRKME-Edans by 50%. The essentials: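 Purified enzyme (stock held in 12 mM Tris-HCl pH 7.5, 120 mM NaCl, 0.1 mM EDTA, 1 mM DTT, 7.5 mM β-ME) at 50 nM with 6 μM substrate in 20 mM Bis-Tris pH 7.0. Cleavage followed as fluorescence increase, excitation 355 nm, emission 538 nm. IC50 taken from initial velocities plotted against inhibitor concentration.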
`CC1CCN(C(=O)N[C@H](C(=O)N[C@@H](Cc2ccccc2)C(=O)N[C@@H](Cc2ccccc2)C(=O)Nc2ccc([N+](=O)[O-])cc2Cl)C(C)C)O1` (stereo not given in full) showed a pIC50 of 5.15.
The same measure, in the same setting: in the case of `CN(C)c1ccc(C(=O)N[C@@H](Cc2ccccc2)C(=O)Nc2ccccc2Cl)cc1` it was less than 5.00; in that of `O=C(CCC(=O)N[C@@H](Cc1ccccc1)C(=O)Nc1ccc([N+](=O)[O-])cc1Cl)NC(Cc1ccccc1)C(=O)Nc1ccc([N+](=O)[O-])cc1Cl` (stereo not given in full), less than 4.30; in that of `O=C(C[C@H](O)C(=O)N[C@@H](Cc1ccccc1)C(=O)Nc1ccc([N+](=O)[O-])cc1Cl)NC(Cc1ccccc1)C(=O)Nc1ccc([N+](=O)[O-])cc1Cl` (stereo not given in full), 5.40.
Same read-out and setting: in the case of `CCCC(=O)N[C@H](C(=O)N[C@@H](CC(C)C)C(=O)N[C@@H](Cc1ccccc1)C(=O)Nc1ccc([N+](=O)[O-])cc1Cl)C(C)C` it was 5.15.
In the case of `CC(C)C[C@H](NC(=O)[C@@H](NC(=O)c1ccccc1)C(C)C)C(=O)N[C@@H](Cc1ccccc1)C(=O)Nc1ccc([N+](=O)[O-])cc1Cl`, the pIC50 was 5.40.
With `CCCCCCCCCCCCCCC(Br)C(=O)N[C@@H](Cc1ccccc1)C(=O)Nc1ccc([N+](=O)[O-])cc1Cl` (stereo not given in full), the pIC50 was 5.52.
In the case of `CC(C)[C@H](NC(=O)c1cccs1)C(=O)C[C@@H](Cc1ccccc1)C(=O)N[C@@H](Cc1ccccc1)C(=O)Nc1ccc([N+](=O)[O-])cc1Cl`, the negative-log IC50 (pIC50) is 4.80.
Regarding `Nc1ccc(C(=O)N[C@@H](Cc2ccccc2)C(=O)Nc2ccc([N+](=O)[O-])cc2Cl)cc1N`, the negative logarithm of the IC50 (pIC50) was 5.70.
The same measure, in the same setting: next, `CC(C)C[C@H](NC(=O)[C@@H](NC(=O)N1CCOCC1)C(C)C)C(=O)N[C@@H](Cc1ccccc1)C(=O)Nc1ccc([N+](=O)[O-])cc1Cl`: 4.72; `CC(C)C[C@H](NC(=O)[C@@H](NC(=O)c1cccs1)C(C)C)C(=O)N[C@@H](Cc1ccccc1)C(=O)Nc1ccc([N+](=O)[O-])cc1Cl`: 5.30.
`CC(C)C[C@H](CC(=O)[C@@H](NC(=O)N1CCOCC1)C(C)C)C(=O)N[C@@H](Cc1ccccc1)C(=O)Nc1ccc([N+](=O)[O-])cc1Cl`: the pIC50 is 4.54.
Same read-out and setting: next, `CN(C)c1ccc(C(=O)N[C@@H](Cc2ccccc2)C(=O)Nc2ccccc2)cc1`: less than 5.00.
For `O=C(N[C@@H](Cc1ccccc1)C(=O)Nc1ccc([N+](=O)[O-])cc1Cl)c1ccccc1`, the pIC50 is less than 5.00.
`CC(C)(C)OC(=O)N[C@@H](Cc1ccccc1)C(=O)Nc1ccc([N+](=O)[O-])cc1Cl` showed a pIC50 of less than 4.30.
`O=C(Nc1ccc([N+](=O)[O-])cc1Cl)C(Cc1ccccc1)NC(=O)[C@H](O)[C@@H](O)C(=O)N[C@@H](Cc1ccccc1)C(=O)Nc1ccc([N+](=O)[O-])cc1Cl` (stereo not given in full) had a pIC50 of 5.30.
Regarding `CN(C)c1ccc(C(=O)N[C@@H](Cc2ccccc2)C(=O)Nc2ccc([N+](=O)[O-])cc2)cc1`, the pIC50 was less than 5.00.
With `O=C(N[C@@H](Cc1ccccc1)C(=O)Nc1ccc([N+](=O)[O-])cc1)c1ccccc1`, the pIC50 was less than 5.00.
The compound `CCC(=O)N[C@H](C(=O)C[C@@H](CC(C)C)C(=O)N[C@@H](Cc1ccccc1)C(=O)Nc1ccc([N+](=O)[O-])cc1Cl)C(C)C` had a pIC50 of 4.57.
The compound `CC(C)C[C@H](CC(=O)[C@@H](NC(=O)c1ccccc1)C(C)C)C(=O)N[C@@H](Cc1ccccc1)C(=O)Nc1ccc([N+](=O)[O-])cc1Cl` gave a pIC50 of 4.68.
`CC(C)C[C@H](CC(=O)[C@@H](NC(=O)OC(C)(C)C)C(C)C)C(=O)N[C@@H](Cc1ccccc1)C(=O)Nc1ccc([N+](=O)[O-])cc1Cl` gave a pIC50 of 4.72.
Still for that read-out and setting: in the case of `CC(C)C[C@H](CC(=O)[C@@H](NC(=O)c1cccs1)C(C)C)C(=O)N[C@@H](Cc1ccccc1)C(=O)Nc1ccc([N+](=O)[O-])cc1Cl` it was 4.66; in that of `CC(O)[C@H](NC(=O)[C@H](O)[C@@H](O)C(=O)N[C@H](C(=O)N[C@H](Cc1ccccc1)C(=O)Nc1ccc([N+](=O)[O-])cc1Cl)C(C)O)C(=O)N[C@@H](Cc1ccccc1)C(=O)Nc1ccc([N+](=O)[O-])cc1Cl` (stereo not given in full), 5.70.
Compound `CC(O)[C@H](NC(=O)C[C@@H](O)C(=O)N[C@H](C(=O)N[C@@H](Cc1ccccc1)C(=O)Nc1ccc([N+](=O)[O-])cc1Cl)C(C)O)C(=O)NC(Cc1ccccc1)C(=O)Nc1ccc([N+](=O)[O-])cc1Cl` (stereo not given in full) showed a pIC50 of 5.70.
In turn, `CN(C)c1ccc(C(=O)N[C@@H](Cc2ccccc2)C(=O)Nc2ccc([N+](=O)[O-])cc2Cl)cc1` gave a pIC50 of 7.22.
On the same count and under the same terms, next, `CC(O)[C@H](NC(=O)CCC(=O)N[C@H](C(=O)N[C@@H](Cc1ccccc1)C(=O)Nc1ccc([N+](=O)[O-])cc1Cl)C(C)O)C(=O)NC(Cc1ccccc1)C(=O)Nc1ccc([N+](=O)[O-])cc1Cl` (stereo not given in full): 5.70; `CC(C)[C@H](NC(=O)c1cccs1)C(=O)N[C@@H](Cc1ccccc1)C(=O)N[C@@H](Cc1ccccc1)C(=O)Nc1ccc([N+](=O)[O-])cc1Cl`: 5.30.
On to `CC(C)C[C@H](NC(=O)[C@@H](NC(=O)OC(C)(C)C)C(C)C)C(=O)N[C@@H](Cc1ccccc1)C(=O)Nc1ccc([N+](=O)[O-])cc1Cl`, for which the pIC50 is less than 5.00.
Still for that read-out and setting: in the case of `O=C(N[C@@H](Cc1ccccc1)C(=O)Nc1ccc([N+](=O)[O-])cc1Cl)c1ccc([N+](=O)[O-])cc1` it was less than 5.00; in that of `O=C(/C=C/c1c[nH]c2ccccc12)N[C@@H](Cc1ccccc1)C(=O)Nc1ccc([N+](=O)[O-])cc1Cl`, 5.52.
On the same count and under the same terms, in the case of `CC(C)[C@H](NC(=O)c1ccccc1)C(=O)N[C@@H](Cc1ccc(F)cc1)C(=O)N[C@H](C(=O)N[C@@H](Cc1ccccc1)C(=O)Nc1ccc([N+](=O)[O-])cc1Cl)C(C)O` (stereo not given in full) (Bz-V[Phe(4-F)][Thr(3ξ)]F-{NH(2-Cl-4-NO2-phenyl)}) it was 5.70.
Consider `CC(C)[C@H](NC(=O)OCc1ccccc1)C(=O)N[C@@H](Cc1ccccc1)C(=O)N[C@H](C(=O)N[C@@H](Cc1ccccc1)C(=O)Nc1ccc([N+](=O)[O-])cc1Cl)C(C)O` (stereo not given in full) (Cbz-VF[Thr(3ξ)]F-{NH(2-Cl-4-NO2-phenyl)}), for which the pIC50 was 5.22.
The compound `CC(C)[C@H](NC(=O)C(C)(C)C)C(=O)N[C@@H](Cc1ccccc1)C(=O)N[C@H](C(=O)N[C@@H](Cc1ccccc1)C(=O)Nc1ccc([N+](=O)[O-])cc1Cl)C(C)O` (stereo not given in full) (Piv-VF[Thr(3ξ)]F-{NH(2-Cl-4-NO2-phenyl)}) gave a pIC50 of 5.70.
On to `CCC(=O)N[C@H](C(=O)N[C@@H](CC(C)C)C(=O)N[C@H](C(=O)N[C@@H](Cc1ccccc1)C(=O)Nc1ccc([N+](=O)[O-])cc1Cl)C(C)O)C(C)C` (stereo not given in full) (Propionyl-VL[Thr(3ξ)]F-{NH(2-Cl-4-NO2-phenyl)}), for which the pIC50 is 5.15.
Take `CCC(=O)N[C@H](C(=O)N[C@@H](Cc1ccc(F)cc1)C(=O)N[C@H](C(=O)N[C@@H](Cc1ccccc1)C(=O)Nc1ccc([N+](=O)[O-])cc1Cl)C(C)O)C(C)C` (stereo not given in full) (Propionyl-V[Phe(4-F)][Thr(3ξ)]F-{NH(2-Cl-4-NO2-phenyl)}): the pIC50 is 5.30.
In turn, `CC(C)C[C@H](NC(=O)[C@@H](NC(=O)N1CCOCC1)C(C)C)C(=O)N[C@H](C(=O)N[C@@H](Cc1ccccc1)C(=O)Nc1ccc([N+](=O)[O-])cc1Cl)C(C)O` (stereo not given in full) ({Morpholide-CO}-VL[Thr(3ξ)]F-{NH(2-Cl-4-NO2-phenyl)}) gave a pIC50 of 4.80.
Turning to `CC1CCN(C(=O)N[C@H](C(=O)N[C@@H](Cc2ccccc2)C(=O)N[C@H](C(=O)N[C@@H](Cc2ccccc2)C(=O)Nc2ccc([N+](=O)[O-])cc2Cl)C(C)O)C(C)C)O1` (stereo not given in full) ({X1-CO}-VF[Thr(3ξ)]F-{NH(2-Cl-4-NO2-phenyl)}), the pIC50 is 5.30.
Turning to `O=C(Nc1ccc([N+](=O)[O-])cc1Cl)c1cc(Cl)ccc1O` [NICLOSAMIDE], the pIC50 was less than 5.00.

A further assay can be described thus: Inhibitory constant against SARS-CoV 3CL protease catalyzed cleavage of fluorogenic peptide Dabcyl-KTSAVLQSGFRKME-Edans. Put shortly:
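Fluorometric cleavage assay in 20 mM Bis-Tris pH 7.0, excitation 355 nm, emission 538 nm. Enzyme stock held in 12 mM Tris-HCl pH 7.5 with NaCl, EDTA, DTT and β-ME. Initial rates measured at two fixed inhibitor concentrations across various substrate concentrations. Ki derived using double-reciprocal plots of rate versus substrate concentration.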
In the case of `CC1CCN(C(=O)N[C@H](C(=O)N[C@@H](Cc2ccccc2)C(=O)N[C@@H](Cc2ccccc2)C(=O)Nc2ccc([N+](=O)[O-])cc2Cl)C(C)C)O1` (stereo not given in full), the negative-log Ki (pKi) is 5.54.
Still for that read-out and setting: next, `O=C(C[C@H](O)C(=O)N[C@@H](Cc1ccccc1)C(=O)Nc1ccc([N+](=O)[O-])cc1Cl)NC(Cc1ccccc1)C(=O)Nc1ccc([N+](=O)[O-])cc1Cl` (stereo not given in full): 5.51.
`CC(C)C[C@H](NC(=O)[C@@H](NC(=O)c1cccs1)C(C)C)C(=O)N[C@@H](Cc1ccccc1)C(=O)Nc1ccc([N+](=O)[O-])cc1Cl`: the negative-log Ki (pKi) is 5.64.
Still for that read-out and setting: next, `CN(C)c1ccc(C(=O)N[C@@H](Cc2ccccc2)C(=O)Nc2ccc([N+](=O)[O-])cc2Cl)cc1`: 7.52; `CC(C)[C@H](NC(=O)c1cccs1)C(=O)N[C@@H](Cc1ccccc1)C(=O)N[C@@H](Cc1ccccc1)C(=O)Nc1ccc([N+](=O)[O-])cc1Cl`: 5.37.
`CC(C)[C@H](NC(=O)OCc1ccccc1)C(=O)N[C@@H](Cc1ccccc1)C(=O)N[C@H](C(=O)N[C@@H](Cc1ccccc1)C(=O)Nc1ccc([N+](=O)[O-])cc1Cl)C(C)O` (stereo not given in full) (Cbz-VF[Thr(3ξ)]F-{NH(2-Cl-4-NO2-phenyl)}) gave a pKi of 5.82.
The compound `CC1CCN(C(=O)N[C@H](C(=O)N[C@@H](Cc2ccccc2)C(=O)N[C@H](C(=O)N[C@@H](Cc2ccccc2)C(=O)Nc2ccc([N+](=O)[O-])cc2Cl)C(C)O)C(C)C)O1` (stereo not given in full) ({X1-CO}-VF[Thr(3ξ)]F-{NH(2-Cl-4-NO2-phenyl)}) had a pKi of 5.79.
